According to ChEMBL document CHEMBL4387700, “A novel, potent, and orally bioavailable thiazole HCV NS5A inhibitor for the treatment of hepatitis C virus” (Eur J Med Chem, 2019):

Assay: Cytotoxicity against human HuH7 cells assessed as reduction in cell viability by MTS assay
Type: cell-based, Huh-7
In short: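 Viability of Huh-7 cells was read by MTS assay.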

Which CC50 does the source give for `O=C(N[C@H](C(=O)N1CCC[C@H]1c1ncc(-c2ccc(-c3ccc(-c4cnc([C@@H]5CCCN5C(=O)[C@H](NC(=O)c5ccccn5)c5ccccc5)s4)cc3)cc2)s1)c1ccccc1)c1ccccn1` here?
The CC50 was > 50 µM.

With `CCCC[C@@H](NC(=O)C1CC1)C(=O)N1CCC[C@H]1c1ncc(-c2ccc(-c3ccc(-c4cnc([C@@H]5CCCN5C(=O)[C@@H](CCCC)NC(=O)C5CC5)s4)cc3)cc2)s1` as the compound, how does the CC50 read?
The CC50 was > 50 µM.

Which CC50 does the source give for `CC(C)(C)C(=O)N[C@@H](C(=O)N1CCC[C@H]1c1ncc(-c2ccc(-c3ccc(-c4cnc([C@@H]5CCCN5C(=O)[C@H](NC(=O)C(C)(C)C)c5ccccc5)s4)cc3)cc2)s1)c1ccccc1` here?
The CC50 was > 50 µM.

With `O=C(N[C@@H](C(=O)N1CCC[C@H]1c1ncc(-c2ccc(-c3ccc(-c4cnc([C@@H]5CCCN5C(=O)[C@H](NC(=O)C5CC5)C5CCCCC5)s4)cc3)cc2)s1)C1CCCCC1)C1CC1` as the compound, how does the CC50 read?
Its CC50 is > 50 µM.

For `COC(=O)N[C@@H](C(=O)N1CCC[C@H]1c1ncc(-c2ccc(-c3ccc(-c4cnc([C@@H]5CCCN5C(=O)[C@H](NC(=O)OC)c5ccccc5)s4)cc3)cc2)s1)c1ccccc1`, which CC50 is on record?
Its CC50 is > 50 µM.

With `COC(=O)N[C@@H](CC(C)C)C(=O)N1CCC[C@H]1c1ncc(-c2ccc(-c3ccc(-c4cnc([C@@H]5CCCN5C(=O)[C@H](CC(C)C)NC(=O)OC)s4)cc3)cc2)s1` as the compound, how does the CC50 read?
Its CC50 is > 50 µM.

With `CCCCC(=O)N[C@H](C(=O)N1CCC[C@H]1c1ncc(-c2ccc(-c3ccc(-c4cnc([C@@H]5CCCN5C(=O)[C@H](NC(=O)CCCC)c5ccccc5)s4)cc3)cc2)s1)c1ccccc1` as the compound, how does the CC50 read?
The CC50 was > 50 µM.

Which CC50 does the source give for `O=C(N[C@H](C(=O)N1CCC[C@H]1c1ncc(-c2ccc(-c3ccc(-c4cnc([C@@H]5CCCN5C(=O)[C@H](NC(=O)C5CC5)c5ccccc5)s4)cc3)cc2)s1)c1ccccc1)C1CC1` here?
Its CC50 is > 50 µM.

For `CCCCC(=O)N[C@@H](C(=O)N1CCC[C@H]1c1ncc(-c2ccc(-c3ccc(-c4cnc([C@@H]5CCCN5C(=O)[C@H](NC(=O)CCCC)c5ccccc5)s4)cc3)cc2)s1)c1ccccc1`, which CC50 is on record?
Its CC50 is > 50 µM.

For `CCCCCC(=O)N[C@H](C(=O)N1CCC[C@H]1c1ncc(-c2ccc(-c3ccc(-c4cnc([C@@H]5CCCN5C(=O)[C@H](NC(=O)CCCCC)c5ccccc5)s4)cc3)cc2)s1)c1ccccc1`, which CC50 is on record?
Its CC50 is > 50 µM.

With `O=C(N[C@@H](C(=O)N1CCC[C@H]1c1ncc(-c2ccc(-c3ccc(-c4cnc([C@@H]5CCCN5C(=O)[C@H](NC(=O)N5CCCC5)c5ccccc5)s4)cc3)cc2)s1)c1ccccc1)N1CCCC1` as the compound, how does the CC50 read?
Its CC50 is > 50 µM.

With `CCCC(=O)N[C@@H](C(=O)N1CCC[C@H]1c1ncc(-c2ccc(-c3ccc(-c4cnc([C@@H]5CCCN5C(=O)[C@H](NC(=O)CCC)c5ccccc5)s4)cc3)cc2)s1)c1ccccc1` as the compound, how does the CC50 read?
The CC50 was > 50 µM.

For `CC(=O)N[C@H](C(=O)N1CCC[C@H]1c1ncc(-c2ccc(-c3ccc(-c4cnc([C@@H]5CCCN5C(=O)[C@H](NC(C)=O)c5ccccc5)s4)cc3)cc2)s1)c1ccccc1`, which CC50 is on record?
Its CC50 is > 50 µM.

Which CC50 does the source give for `O=C(N[C@@H](C(=O)N1CCC[C@H]1c1ncc(-c2ccc(-c3ccc(-c4cnc([C@@H]5CCCN5C(=O)[C@H](NC(=O)C5CCC5)c5ccccc5)s4)cc3)cc2)s1)c1ccccc1)C1CCC1` here?
Its CC50 is > 50 µM.

With `CN(C)CCC(=O)N[C@@H](C(=O)N1CCC[C@H]1c1ncc(-c2ccc(-c3ccc(-c4cnc([C@@H]5CCCN5C(=O)[C@H](NC(=O)CCN(C)C)c5ccccc5)s4)cc3)cc2)s1)c1ccccc1` as the compound, how does the CC50 read?
Its CC50 is > 50 µM.

With `CS(=O)(=O)N[C@H](C(=O)N1CCC[C@H]1c1ncc(-c2ccc(-c3ccc(-c4cnc([C@@H]5CCCN5C(=O)[C@H](NS(C)(=O)=O)c5ccccc5)s4)cc3)cc2)s1)c1ccccc1` as the compound, how does the CC50 read?
The CC50 was > 50 µM.

For `O=C(N[C@H](C(=O)N1CCC[C@H]1c1ncc(-c2ccc(-c3ccc(-c4cnc([C@@H]5CCCN5C(=O)[C@H](NC(=O)c5ccoc5)c5ccccc5)s4)cc3)cc2)s1)c1ccccc1)c1ccoc1`, which CC50 is on record?
The CC50 was > 50 µM.

Which CC50 does the source give for `O=C(N[C@@H](C(=O)N1CCC[C@H]1c1ncc(-c2ccc(-c3ccc(-c4cnc([C@@H]5CCCN5C(=O)[C@H](NC(=O)c5ccccn5)c5ccccc5)s4)cc3)cc2)s1)c1ccccc1)c1ccccn1` here?
Its CC50 is > 50 µM.

For `COC(=O)N[C@H](C(=O)N1CCC[C@H]1c1ncc(-c2ccc(-c3ccc(-c4cnc([C@@H]5CCCN5C(=O)[C@@H](NC(=O)OC)C(C)(C)C)s4)cc3)cc2)s1)C(C)(C)C`, which CC50 is on record?
Its CC50 is > 50 µM.

With `CCC(=O)N[C@@H](C(=O)N1CCC[C@H]1c1ncc(-c2ccc(-c3ccc(-c4cnc([C@@H]5CCCN5C(=O)[C@H](NC(=O)CC)c5ccccc5)s4)cc3)cc2)s1)c1ccccc1` as the compound, how does the CC50 read?
The CC50 was > 50 µM.

For `O=C(N[C@@H](C(=O)N1CCC[C@H]1c1ncc(-c2ccc(-c3ccc(-c4cnc([C@@H]5CCCN5C(=O)[C@H](NC(=O)c5ccco5)c5ccccc5)s4)cc3)cc2)s1)c1ccccc1)c1ccco1`, which CC50 is on record?
The CC50 was > 50 µM.

Which CC50 does the source give for `COC(=O)N[C@H](C(=O)N1CCC[C@H]1c1ncc(-c2ccc(-c3ccc(-c4cnc([C@@H]5CCCN5C(=O)[C@@H](NC(=O)OC)c5ccccc5)s4)cc3)cc2)s1)c1ccccc1` here?
The CC50 was > 50 µM.

With `COC(=O)N[C@H](C(=O)N1CCC[C@H]1c1ncc(-c2ccc(-c3ccc(-c4cnc([C@@H]5CCCN5C(=O)[C@H](NC(=O)OC)c5ccccc5)s4)cc3)cc2)s1)c1ccccc1` as the compound, how does the CC50 read?
Its CC50 is > 50 µM.

With `O=C(N[C@@H](C(=O)N1CCC[C@H]1c1ncc(-c2ccc(-c3ccc(-c4cnc([C@@H]5CCCN5C(=O)[C@H](NC(=O)C5CCCCC5)c5ccccc5)s4)cc3)cc2)s1)c1ccccc1)C1CCCCC1` as the compound, how does the CC50 read?
Its CC50 is > 50 µM.

Which CC50 does the source give for `CCCC[C@H](NC(=O)OC)C(=O)N1CCC[C@H]1c1ncc(-c2ccc(-c3ccc(-c4cnc([C@@H]5CCCN5C(=O)[C@H](CCCC)NC(=O)OC)s4)cc3)cc2)s1` here?
The CC50 was > 50 µM.

Which CC50 does the source give for `O=C(CCn1cccc1)N[C@H](C(=O)N1CCC[C@H]1c1ncc(-c2ccc(-c3ccc(-c4cnc([C@@H]5CCCN5C(=O)[C@H](NC(=O)CCn5cccc5)c5ccccc5)s4)cc3)cc2)s1)c1ccccc1` here?
The CC50 was > 50 µM.

For `O=C(CCN1CCOCC1)N[C@H](C(=O)N1CCC[C@H]1c1ncc(-c2ccc(-c3ccc(-c4cnc([C@@H]5CCCN5C(=O)[C@H](NC(=O)CCN5CCOCC5)c5ccccc5)s4)cc3)cc2)s1)c1ccccc1`, which CC50 is on record?
The CC50 was > 50 µM.

For `O=C(N[C@@H](C(=O)N1CCC[C@H]1c1ncc(-c2ccc(-c3ccc(-c4cnc([C@@H]5CCCN5C(=O)[C@H](NC(=O)c5ccncc5)c5ccccc5)s4)cc3)cc2)s1)c1ccccc1)c1ccncc1`, which CC50 is on record?
The CC50 was > 50 µM.

Which CC50 does the source give for `CC(C)C(=O)N[C@@H](C(=O)N1CCC[C@H]1c1ncc(-c2ccc(-c3ccc(-c4cnc([C@@H]5CCCN5C(=O)[C@H](NC(=O)C(C)C)c5ccccc5)s4)cc3)cc2)s1)c1ccccc1` here?
Its CC50 is > 50 µM.

For `CCC[C@H](NC(=O)OC)C(=O)N1CCC[C@H]1c1ncc(-c2ccc(-c3ccc(-c4cnc([C@@H]5CCCN5C(=O)[C@H](CCC)NC(=O)OC)s4)cc3)cc2)s1`, which CC50 is on record?
Its CC50 is > 50 µM.

Which CC50 does the source give for `COC(=O)N[C@@H](C)C(=O)N1CCC[C@H]1c1ncc(-c2ccc(-c3ccc(-c4cnc([C@@H]5CCCN5C(=O)[C@H](C)NC(=O)OC)s4)cc3)cc2)s1` here?
Its CC50 is > 50 µM.

For `O=C(N[C@H](C(=O)N1CCC[C@H]1c1ncc(-c2ccc(-c3ccc(-c4cnc([C@@H]5CCCN5C(=O)[C@H](NC(=O)c5ccco5)c5ccccc5)s4)cc3)cc2)s1)c1ccccc1)c1ccco1`, which CC50 is on record?
The CC50 was > 50 µM.

With `O=C(N[C@@H](C(=O)N1CCC[C@H]1c1ncc(-c2ccc(-c3ccc(-c4cnc([C@@H]5CCCN5C(=O)[C@H](NC(=O)c5cccs5)c5ccccc5)s4)cc3)cc2)s1)c1ccccc1)c1cccs1` as the compound, how does the CC50 read?
Its CC50 is > 50 µM.

Which CC50 does the source give for `CC(=O)N[C@@H](C(=O)N1CCC[C@H]1c1ncc(-c2ccc(-c3ccc(-c4cnc([C@@H]5CCCN5C(=O)[C@H](NC(C)=O)c5ccccc5)s4)cc3)cc2)s1)c1ccccc1` here?
Its CC50 is > 50 µM.

With `O=C(N[C@H](C(=O)N1CCC[C@H]1c1ncc(-c2ccc(-c3ccc(-c4cnc([C@@H]5CCCN5C(=O)[C@H](NC(=O)c5ccsc5)c5ccccc5)s4)cc3)cc2)s1)c1ccccc1)c1ccsc1` as the compound, how does the CC50 read?
The CC50 was > 50 µM.

With `O=C(N[C@H](C(=O)N1CCC[C@H]1c1ncc(-c2ccc(-c3ccc(-c4cnc([C@@H]5CCCN5C(=O)[C@H](NC(=O)N5CCCCC5)c5ccccc5)s4)cc3)cc2)s1)c1ccccc1)N1CCCCC1` as the compound, how does the CC50 read?
Its CC50 is > 50 µM.

Which CC50 does the source give for `CCC[C@@H](NC(=O)C1CC1)C(=O)N1CCC[C@H]1c1ncc(-c2ccc(-c3ccc(-c4cnc([C@@H]5CCCN5C(=O)[C@@H](CCC)NC(=O)C5CC5)s4)cc3)cc2)s1` here?
Its CC50 is > 50 µM.

With `O=C(N[C@H](C(=O)N1CCC[C@H]1c1ncc(-c2ccc(-c3ccc(-c4cnc([C@@H]5CCCN5C(=O)[C@H](NC(=O)c5ccncc5)c5ccccc5)s4)cc3)cc2)s1)c1ccccc1)c1ccncc1` as the compound, how does the CC50 read?
Its CC50 is > 50 µM.

Which CC50 does the source give for `O=C(Cc1ccccc1)N[C@@H](C(=O)N1CCC[C@H]1c1ncc(-c2ccc(-c3ccc(-c4cnc([C@@H]5CCCN5C(=O)[C@H](NC(=O)Cc5ccccc5)c5ccccc5)s4)cc3)cc2)s1)c1ccccc1` here?
The CC50 was > 50 µM.

For `O=C(Cc1ccccc1)N[C@H](C(=O)N1CCC[C@H]1c1ncc(-c2ccc(-c3ccc(-c4cnc([C@@H]5CCCN5C(=O)[C@H](NC(=O)Cc5ccccc5)c5ccccc5)s4)cc3)cc2)s1)c1ccccc1`, which CC50 is on record?
Its CC50 is > 50 µM.

For `CC[C@@H](NC(=O)C1CC1)C(=O)N1CCC[C@H]1c1ncc(-c2ccc(-c3ccc(-c4cnc([C@@H]5CCCN5C(=O)[C@@H](CC)NC(=O)C5CC5)s4)cc3)cc2)s1`, which CC50 is on record?
Its CC50 is > 50 µM.

With `CC(C)(C)[C@@H](NC(=O)C1CC1)C(=O)N1CCC[C@H]1c1ncc(-c2ccc(-c3ccc(-c4cnc([C@@H]5CCCN5C(=O)[C@H](NC(=O)C5CC5)C(C)(C)C)s4)cc3)cc2)s1` as the compound, how does the CC50 read?
Its CC50 is > 50 µM.

Which CC50 does the source give for `O=C(N[C@@H](C(=O)N1CCC[C@H]1c1ncc(-c2ccc(-c3ccc(-c4cnc([C@@H]5CCCN5C(=O)[C@H](NC(=O)c5ccoc5)c5ccccc5)s4)cc3)cc2)s1)c1ccccc1)c1ccoc1` here?
The CC50 was > 50 µM.

Which CC50 does the source give for `O=C(N[C@H](C(=O)N1CCC[C@H]1c1ncc(-c2ccc(-c3ccc(-c4cnc([C@@H]5CCCN5C(=O)[C@H](NC(=O)c5cccs5)c5ccccc5)s4)cc3)cc2)s1)c1ccccc1)c1cccs1` here?
Its CC50 is > 50 µM.

For `O=C(N[C@H](C(=O)N1CCC[C@H]1c1ncc(-c2ccc(-c3ccc(-c4cnc([C@@H]5CCCN5C(=O)[C@H](NC(=O)C5CCC5)c5ccccc5)s4)cc3)cc2)s1)c1ccccc1)C1CCC1`, which CC50 is on record?
Its CC50 is > 50 µM.

Which CC50 does the source give for `O=C(N[C@@H](C(=O)N1CCC[C@H]1c1ncc(-c2ccc(-c3ccc(-c4cnc([C@@H]5CCCN5C(=O)[C@H](NC(=O)N5CCOCC5)c5ccccc5)s4)cc3)cc2)s1)c1ccccc1)N1CCOCC1` here?
The CC50 was > 50 µM.

For `CN1CCN(CCC(=O)N[C@@H](C(=O)N2CCC[C@H]2c2ncc(-c3ccc(-c4ccc(-c5cnc([C@@H]6CCCN6C(=O)[C@H](NC(=O)CCN6CCN(C)CC6)c6ccccc6)s5)cc4)cc3)s2)c2ccccc2)CC1`, which CC50 is on record?
The CC50 was > 50 µM.

Which CC50 does the source give for `C[C@@H](NC(=O)C1CC1)C(=O)N1CCC[C@H]1c1ncc(-c2ccc(-c3ccc(-c4cnc([C@@H]5CCCN5C(=O)[C@@H](C)NC(=O)C5CC5)s4)cc3)cc2)s1` here?
Its CC50 is > 50 µM.
